This passage reports GI50, Activity and viability results from ChEMBL document CHEMBL4270573, “Novel nicotinoyl pyrazoline derivates bearing N-methyl indole moiety as antitumor agents: Design, synthesis and evaluation” (Eur J Med Chem, 2018).

Data set [1] concerns MCF7. The data set is described as follows: Growth inhibition of human MCF7 cells after 48 hrs by MTT assay. The following applies: MCF7, 48 h. It is filed as functional. The gist of the method: (§1)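 Proliferation read-out; GI50 taken as the concentration giving 50% reduction of cancer cell proliferation.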
Data set [2] relates to A549. As to the kind of experiment: Growth inhibition of human A549 cells after 48 hrs by MTT assay. It is filed as functional. The following applies: A549, 48 h. The gist of the method: as §1
For data set [3], the system named is HeLa. The data set is described as follows: Cell cycle arrest in human HeLa cells assessed as accumulation at G0/G1 phase at 0.020 uM after 24 hrs by propidium iodide staining based flow cytometric analysis (reference value: 66.26%). It is filed as functional. The gist of the method: (§2)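 HepG2 and HeLa cells were exposed to 0, 0.020, 0.040, 0.060, 0.080 or 0.10 µM for 6, 12 or 24 h. DNA content was stained with propidium iodide and analysed by flow cytometry to give the percentage of cells in G0/G1, S and G2/M phases; sub-G1 cells were also recorded.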

Data set [4] deals with HepG2. The data set is described as follows: Cell cycle arrest in human HepG2 cells assessed as accumulation at S phase at 0.10 uM after 24 hrs by propidium iodide staining based flow cytometric analysis (reference value: 20.40%). It is filed as functional. The gist of the method: as §2
For data set [5], the system named is HeLa. The data set is described as follows: Induction of apoptosis in human HeLa cells assessed as late apoptotic cells at 0.040 uM after 24 hrs by Annexin V-FITC/propidium iodide staining based flow cytometric analysis (reference value: 4.98%). It is filed as functional. The gist of the method:
(§3)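 HepG2 and HeLa cells were exposed to 0, 0.02, 0.040, 0.060, 0.080 and 0.10 µM for 6, 12 and 24 h. Cells were double-stained with Annexin V-FITC/PI and read by flow cytometry. Apoptotic rate was the percentage of FITC-positive cells, counting early plus late apoptotic.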

The test system of data set [6] is HepG2. The data set is described as follows: Induction of apoptosis in human HepG2 cells assessed as early apoptotic cells at 0.020 uM after 24 hrs by Annexin V-FITC/propidium iodide staining based flow cytometric analysis (reference value: 2.31%). The class given is functional. The gist of the method:
as §3

The subject of data set [7] is HepG2. The data set is described as follows: Induction of apoptosis in human HepG2 cells assessed as viable cells at 0.040 uM after 24 hrs by Annexin V-FITC/propidium iodide staining based flow cytometric analysis (reference value: 94.5%). The note with it: HepG2, 24 h, read-out: Activity. The class given is functional. The gist of the method:
as §3

For data set [8], the system named is Mus musculus. As to the kind of experiment: Toxicity in nude mouse xenografted with human HeLa cells assessed as change in mouse heart weight at 10 to 20 mg/kg, ip after 14 days. The following applies: in vivo, 336 h. It is filed as organism-based.
Data set [9] concerns HeLa. The data set is described as follows: Antitumor activity against human HeLa cells xenografted in nude mouse assessed as loose and irregular arrangement of tumor cells at 10 to 20 mg/kg, ip after 14 days by hematoxylin and eosin staining based microscopic analysis. It is filed as functional, organism-based. The gist of the method:
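Excised tumours and heart, liver, kidney and spleen were H&E-stained and examined microscopically. Tumour scoring covered cell arrangement and necrosis. Organ scoring covered inflammatory infiltration, edema, necrosis and cell morphology.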

The subject of data set [10] is Mus musculus. As to the kind of experiment: Toxicity in nude mouse xenografted with human HeLa cells assessed as edema in spleen at 10 to 20 mg/kg, ip after 14 days by hematoxylin and eosin staining based microscopic analysis. It is filed as organism-based. The following applies: in vivo, 336 h.

Structures are written as SMILES. The source made the active and inactive calls. The calls are words filed in the database; no cut-off is given here.

With `COc1cccc(C2=NN(C(=O)c3ccc(C)nc3)C(c3cn(C)c4ccc(OC)cc34)C2)c1` (stereo not given), the GI50 in [1] was determined as 90 nM; in [2], 590 nM. For the same molecule, the Activity in [3] was 66.95%; in data set [4], 27.64%; in [5] it was 3.95%; in data set [6], 3.18%; in data set [8], “Non-Toxic”; in [10], “Non-Toxic”. Also, the viability at 0.04 µM in [7] was found to be 84.2%. Moreover, the outcome in data set [9] was Active.
